Measurements reported in ChEMBL document CHEMBL1671645, “Pharmacokinetics and absorption of posaconazole oral suspension under various gastric conditions in healthy volunteers” (Antimicrob Agents Chemother, 2009).

Legend:
Homo sapiens [1] = test: Toxicity in healthy human assessed as asthenia at 400 mg BID, po administered as suspension for 7 days coadministered with nutritional supplement; type: organism-based; settings: in vivo, 168 h
In short: (§1)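 Healthy volunteers monitored for adverse events, vital signs, clinical laboratory values and 12-lead ECG. Adverse events tabulated by body system or organ class and severity and summarized by treatment across the crossover regimens.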

Homo sapiens [2] = test: Apparent total body clearance in healthy human at 200 mg QID, po administered as suspension for 7 days coadministered with nutritional supplement; type: ADME, organism-based; settings: in vivo, 168 h
In short: (§2)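 Twelve healthy subjects took oral suspension for 7 days as 400 mg BID or 200 mg QID, either fasting or with a Boost-type nutritional supplement, in a crossover with 14–21 day washouts. Nonfat snacks of 800 cal/day or less were allowed. Plasma was sampled 0–168 h after the day-7 morning dose only and analysed by LC-MS/MS. AUC is AUC_τ, normalized to dose.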

[3] = Tmax in healthy human at 400 mg administered as single dose suspension coadministered with nutritional supplement and 4 mg loperamide as two 2 mg tablets; type: ADME, organism-based; settings: in vivo
In short: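 Oral suspension (40 mg/ml) single dose with nutritional supplement plus loperamide 4 mg single dose, healthy volunteers, three-way crossover with 7–10-day washout. EDTA plasma drawn predose and 1–168 h postdose. LC-MS/MS assay (LLOQ 5.00 ng/ml). Noncompartmental parameters; Tmax reported as median (range).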

Homo sapiens [4] = test: Toxicity in healthy human assessed as headache at 400 mg BID, po administered as suspension for 7 days; type: organism-based; settings: in vivo, 168 h
In short: (§3)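 Healthy volunteers (n = 12) took oral posaconazole suspension (40 mg/ml) for 7 days in a four-way randomized crossover with a 14- to 21-day washout. Subjects stayed fasted throughout, with nonfat snacks up to 800 cal/day allowed. Where given, Boost was taken with each dose. Safety covered adverse events, vital signs, clinical labs and 12-lead ECG, with AEs tabulated by body system and severity per treatment.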

[5] = Tmax in fasted healthy human at 400 mg administered as single dose suspension after 20 mins after consumption of high fat meal; type: ADME, organism-based; settings: in vivo
In short: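 Single oral suspension dose in healthy volunteers while fasting, 5 min before, midway through (about 10 min into a 20-min meal), or 20 min after a high-fat meal (approx 50 g fat); four-way crossover, 7–10-day washout. Plasma 0–168 h by LC-MS/MS (LLOQ 5.00 ng/ml). t1/2 = ln(2)/K; Tmax median.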

Homo sapiens [6] = test: Toxicity in healthy human assessed as nausea at 400 mg administered as single dose suspension coadministered with nutritional supplement and 4 mg loperamide as two 2 mg tablets; type: organism-based; settings: in vivo
In short: (§4)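 Three-way randomized crossover in 13 healthy volunteers with a 7- to 10-day washout. Each period was one 400-mg oral posaconazole suspension dose with a nutritional supplement. Metoclopramide 10 mg was given orally three times daily on the day before and the day of dosing; loperamide was a single 4 mg. Safety was assessed from adverse events, tabulated by body system and severity per treatment.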

[7] = Cmax in fasted healthy human plasma at 400 mg BID, po administered as suspension for 7 days; type: ADME, organism-based; parameters: dose 400 mg, route oral; in short: as §2
Homo sapiens [8] = test: Toxicity in healthy human assessed as headache at 200 mg QID, po administered as suspension for 7 days coadministered with nutritional supplement; type: organism-based; settings: in vivo, 168 h; in short: as §3
Homo sapiens [9] = test: AUC in healthy human at 200 mg QID, po administered as suspension for 7 days coadministered with nutritional supplement; type: ADME, organism-based, Plasma; settings: in vivo, 168 h; in short: as §2
[10] = Half life in healthy human at 400 mg BID, po administered as suspension for 7 days coadministered with nutritional supplement; type: ADME, organism-based; settings: in vivo
In short: (§5)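 Healthy volunteers given oral suspension (40 mg/ml) for 7 days, fasted or with nutritional supplement (Boost); four-way crossover, 14–21-day washout, nonfat snacks ≤800 cal/day allowed. On day 7 only the morning dose was given; plasma sampled predose to 168 h after it. LC-MS/MS (LLOQ 5.00 ng/ml). t1/2 = ln(2)/K from log-linear terminal slope; Tmax as median.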

[11] = Tmax in fasted healthy human at 400 mg BID, po administered as suspension for 7 days; type: ADME, organism-based; settings: in vivo; in short: as §5
Homo sapiens [12] = test: Toxicity in healthy human assessed as asthenia at 200 mg QID, po administered as suspension for 7 days; type: organism-based; settings: in vivo, 168 h; in short: as §1
Homo sapiens [13] = test: Toxicity in healthy human assessed as adverse events at 400 mg administered as single dose suspension after consumption of high fat meal; type: organism-based; settings: in vivo; in short: as §1
[14] = Cmax in fasted healthy human plasma at 400 mg administered as single dose suspension coadministered with acidic carbonated beverage; type: ADME, organism-based; parameters: dose 400 mg
In short: (§6)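 This was a four-way crossover in 12 healthy subjects with 7–10 day washouts. Each took one fasting 400 mg oral suspension dose, with 12 oz ginger ale and/or esomeprazole 40 mg once each morning on days −2 to 1, with dosing on day 1. Plasma was sampled 0–168 h and measured by LC-MS/MS (LLOQ 5.00 ng/ml). Analysis was noncompartmental, with CL/F = dose/AUC_I and V/F = (CL/F)/K.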

Homo sapiens [15] = test: Toxicity in healthy human assessed as dizziness at 400 mg administered as single dose suspension coadministered with nutritional supplement; type: organism-based; settings: in vivo; in short: as §4
[16] = Cmax in fasted healthy human plasma at 400 mg administered as single dose suspension coadministered with acidic carbonated beverage and proton pump inhibitor; type: ADME, organism-based; parameters: dose 400 mg; in short: as §6
[17] = Half life in fasted healthy human at 400 mg administered as single dose suspension coadministered with acidic carbonated beverage; type: ADME, organism-based; settings: in vivo
In short: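 Single oral suspension dose in fasting healthy volunteers, alone, with 12 oz ginger ale, after esomeprazole 40 mg once each morning days −2 to 1, or both; four-way crossover, 7–10-day washout. EDTA plasma 0–168 h. LC-MS/MS (LLOQ 5.00 ng/ml). t1/2 = ln(2)/K from terminal log-linear regression; Tmax median.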

Homo sapiens [18] = test: Toxicity in healthy human assessed as dizziness at 400 mg BID, po administered as suspension for 7 days coadministered with nutritional supplement; type: organism-based; settings: in vivo, 168 h; in short: as §3
Homo sapiens [19] = test: Toxicity in healthy human assessed as adverse events at 400 mg administered as single dose suspension coadministered with nutritional supplement and 10 mg metoclopramide; type: organism-based; settings: in vivo; in short: as §1
[20] = Apparent volume of distribution in healthy human at 400 mg administered as single dose suspension coadministered with nutritional supplement and 4 mg loperamide as two 2 mg tablets; type: ADME, organism-based; settings: in vivo, po, read-out: Vc/F
In short: (§7)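 A three-way crossover in 13 healthy subjects gave one 400 mg oral suspension dose with a nutritional supplement, either alone, with metoclopramide 10 mg orally three times daily on the day before and the day of dosing, or with a single 4 mg dose of loperamide. Plasma was taken 0–168 h for LC-MS/MS. Analysis was noncompartmental.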

[21] = Apparent volume of distribution in fasted healthy human at 400 mg administered as single dose suspension; type: ADME, organism-based; settings: in vivo, read-out: Vc/F
[22] = Cmax in fasted healthy human plasma at 200 mg QID, po administered as suspension for 7 days; type: ADME, organism-based; parameters: dose 200 mg, route oral; in short: as §2
[23] = Apparent total body clearance in healthy human at 400 mg administered as single dose suspension coadministered with nutritional supplement and 4 mg loperamide as two 2 mg tablets; type: ADME, organism-based; settings: in vivo, po; in short: as §7
Homo sapiens [24] = test: Toxicity in healthy human assessed as adverse events at 400 mg administered as single dose suspension coadministered with proton pump inhibitor; type: organism-based; parameters: scale not given: the % may be the effect or the level left; settings: in vivo; in short: as §1
Homo sapiens [25] = test: Toxicity in healthy human assessed as nausea at 400 mg administered as single dose suspension coadministered with nutritional supplement and 10 mg metoclopramide; type: organism-based; settings: in vivo; in short: as §4
[26] = AUC in fasted healthy human at 400 mg administered as single dose suspension; type: ADME, organism-based; settings: plasma

In the case of `CC[C@@H]([C@H](C)O)n1ncn(-c2ccc(N3CCN(c4ccc(OC[C@@H]5CO[C@@](Cn6cncn6)(c6ccc(F)cc6F)C5)cc4)CC3)cc2)c1=O` [POSACONAZOLE], the Activity (Homo sapiens [1]) is reported as 25%, the CL/F (Homo sapiens [2]) is reported as 20.4 L/h and the Tmax [3] is reported as 5 h. For the same molecule, the Activity (Homo sapiens [4]) was 25%, the Tmax [5] was 6 h and the Activity (Homo sapiens [6]) was 23%. The Cmax [7] was 0.982 µg/mL, the Activity (Homo sapiens [8]) was 25% and the AUC (Homo sapiens [9]) was 112 µg·h/mL. It also gave a half-life [10] of 29.5 h, a Tmax [11] of 6 h and an Activity (Homo sapiens [12]) of 25%. It also gave an Activity (Homo sapiens [13]) of 25%, a Cmax [14] of 0.286 µg/mL and an Activity (Homo sapiens [15]) of 15%. For the same molecule, the Cmax [16] was 0.0933 µg/mL, the half-life [17] was 25.2 h and the Activity (Homo sapiens [18]) was 33%. For the same molecule, the Activity (Homo sapiens [19]) was 38%, the Vd/F [20] was 1750 L and the Vd/F [21] was 3580 L. The Cmax [22] was 2.3 µg/mL, the CL/F [23] was 743 mL/min and the Activity (Homo sapiens [24]) was 25%. For the same molecule, the Activity (Homo sapiens [25]) was 23% and the AUC [26] was 5.6 µg·h/mL.
